From ChEMBL document CHEMBL4346661, “Design, synthesis and evaluation of novel diaryl-1,5-diazoles derivatives bearing morpholine as potent dual COX-2/5-LOX inhibitors and antitumor agents” (Eur J Med Chem, 2019)
The source made the active and inactive calls. The rule behind the calls is not given here.

What was measured:
B16-F10 [1] = experiment: Antiproliferative activity against mouse B16F10 cells incubated for 48 hrs by MTT assay; assay type: functional, cell-based; details: B16-F10, 48 h
Summary of the method: (§1)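 MTT assay on F10 (murine melanoma), HeLa, A549, MCF-7 and 293T (human renal epithelium) cells. IC50 given as mean ± SD of three independent experiments.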

HeLa = experiment: Antiproliferative activity against human HeLa cells incubated for 48 hrs by MTT assay; assay type: functional, cell-based; summary of the method: as §1
A549 = experiment: Antiproliferative activity against human A549 cells incubated for 48 hrs by MTT assay; assay type: functional, cell-based; details: A549, 48 h; summary of the method: as §1
MCF7 = experiment: Antiproliferative activity against human MCF7 cells incubated for 48 hrs by MTT assay; assay type: functional, cell-based; details: MCF7, 48 h; summary of the method: as §1
HEK-293T = experiment: Antiproliferative activity against human 293T cells incubated for 48 hrs by MTT assay; assay type: cell-based; summary of the method: as §1
[2] = target: T1, Prostaglandin G/H synthase 2 (Homo sapiens, UniProt P35354); experiment: Inhibition of COX2 (unknown origin) using arachidonic acid as substrate incubated for 10 mins by Ellman's reagent based COX-1/COX-2 ELISA assay
T1 sequence (P35354 whole entry): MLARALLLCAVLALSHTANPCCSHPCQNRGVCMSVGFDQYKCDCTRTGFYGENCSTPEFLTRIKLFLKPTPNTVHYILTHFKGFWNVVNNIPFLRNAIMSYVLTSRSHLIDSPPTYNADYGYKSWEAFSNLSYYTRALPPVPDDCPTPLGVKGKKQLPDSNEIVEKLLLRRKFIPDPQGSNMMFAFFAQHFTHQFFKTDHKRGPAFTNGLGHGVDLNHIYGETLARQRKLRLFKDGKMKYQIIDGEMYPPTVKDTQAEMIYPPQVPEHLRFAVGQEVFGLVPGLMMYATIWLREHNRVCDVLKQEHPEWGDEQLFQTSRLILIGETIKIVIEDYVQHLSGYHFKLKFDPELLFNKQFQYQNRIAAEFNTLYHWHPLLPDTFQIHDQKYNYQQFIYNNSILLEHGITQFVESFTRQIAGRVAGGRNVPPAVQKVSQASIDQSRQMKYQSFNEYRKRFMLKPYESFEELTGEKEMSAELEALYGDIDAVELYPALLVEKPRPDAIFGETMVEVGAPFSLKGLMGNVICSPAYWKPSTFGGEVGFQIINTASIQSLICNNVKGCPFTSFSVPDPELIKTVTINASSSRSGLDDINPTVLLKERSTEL

[3] = target: Prostaglandin G/H synthase 1 (Homo sapiens, UniProt P23219); experiment: Inhibition of COX1 (unknown origin) using arachidonic acid as substrate incubated for 10 mins by Ellman's reagent based COX-1/COX-2 ELISA assay
Homo sapiens = organism: Homo sapiens; experiment: Selectivity index, ratio of IC50 for COX1 (unknown origin) to IC50 for COX2 (unknown origin)
Summary of the method: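 Ratio of COX-1 IC50 to COX-2 IC50, from human COX-1 and human COX-2 inhibitor screening assay kits. Each IC50 is the concentration giving 50% enzyme inhibition, taken as the mean of four determinations.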

[4] = Inhibition of 5-LOX assessed as calcium ionophore A23187-stimulated LTB4 production preincubated for 30 mins followed by calcium ionophore A23187 addition and measured after 30 mins by ELISA
B16-F10 [5] = experiment: Inhibition of LPS-induced PGE2 production in mouse B16F10 cells at 6.25 uM incubated for 24 hrs by enzyme immunoassay; assay type: functional, cell-based
Summary of the method: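 F10 cells treated for 24 h alongside LPS (1 µg/ml), test agent at 6.25 µM. Supernatant collected by centrifugation and PGE2 measured with a PGE2 enzyme immunoassay (ELISA) kit. Mean ± SD of three independent experiments.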

B16-F10 [6] = experiment: Antitumor activity against mouse B16F10 cells implanted in nude mouse assessed as reduction in tumor size at 20 mg/kg, ip administered once per 2 days for 14 days by caliper method; assay type: functional
Summary of the method: (§2)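 Nude mice were given 5×10^6 F10 cells subcutaneously in the right flank. At about 100 mm3, 24 mice were randomized into four groups of vehicle or compound. Dosing was intraperitoneal every two days for two weeks. Tumor volume was recorded every other day. Tumors were excised and weighed after the last treatment, and body weight was monitored.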

B16-F10 [7] = experiment: Antitumor activity against mouse B16F10 cells implanted in nude mouse assessed as decrease in tumor weight at 20 mg/kg, ip administered once per 2 days for 14 days by caliper method relative to control; assay type: functional, organism-based; summary of the method: as §2

Chain of Prostaglandin G/H synthase 1 (P23219 whole entry): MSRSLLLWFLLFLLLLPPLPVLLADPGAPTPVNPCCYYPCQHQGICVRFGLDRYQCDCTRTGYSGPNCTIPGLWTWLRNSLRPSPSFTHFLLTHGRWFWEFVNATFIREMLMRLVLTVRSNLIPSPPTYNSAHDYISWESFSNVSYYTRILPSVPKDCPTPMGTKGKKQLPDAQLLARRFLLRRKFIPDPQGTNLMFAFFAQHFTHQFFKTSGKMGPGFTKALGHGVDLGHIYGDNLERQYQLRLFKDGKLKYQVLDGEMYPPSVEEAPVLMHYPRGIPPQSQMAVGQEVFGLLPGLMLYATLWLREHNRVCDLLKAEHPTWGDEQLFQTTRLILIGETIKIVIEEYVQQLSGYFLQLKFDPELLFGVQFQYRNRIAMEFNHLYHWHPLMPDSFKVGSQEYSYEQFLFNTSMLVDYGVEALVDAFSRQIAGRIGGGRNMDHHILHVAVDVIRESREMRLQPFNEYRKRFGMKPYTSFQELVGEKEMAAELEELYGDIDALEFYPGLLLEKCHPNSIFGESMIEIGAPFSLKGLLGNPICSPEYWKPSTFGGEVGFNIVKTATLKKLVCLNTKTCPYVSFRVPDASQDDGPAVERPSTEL

IC50 (B16-F10 [1]) | IC50 (HeLa) | IC50 (A549) | IC50 (MCF7) | IC50 [2] | IC50 [3] | Ratio IC50 (Homo sapiens) | IC50 [4] | SMILES | IC50 (HEK-293T) | inhibition (B16-F10 [5]) | Activity (B16-F10 [6]) | Activity (B16-F10 [7])
8.16 µM | 9.94 µM | 10.2 µM | 9.25 µM | 0.19 µM | 30.8 µM | 162 | 0.71 µM | NS(=O)(=O)c1ccc(-n2nc(C(=O)N3CCSCC3)cc2-c2ccc(C(F)(F)F)cc2)cc1 | 136 µM | – | – | –
13.9 µM | 14.8 µM | 15.4 µM | 12.5 µM | 0.21 to 0.22 µM | 29.4 µM | 140 | 0.87 µM | NS(=O)(=O)c1ccc(-n2nc(C(=O)N3CCSCC3)cc2-c2cccc(Cl)c2)cc1 | 191 µM | – | – | –
14.4 µM | 29.8 µM | 15.2 µM | 14.7 µM | 0.21 µM | 28.5 µM | 136 | 0.75 µM | NS(=O)(=O)c1ccc(-n2nc(C(=O)OCCCN3CCOCC3)cc2-c2ccc(C(F)(F)F)cc2)cc1 | 179 µM | – | – | –
13.3 µM | – | 11 µM | 12.6 µM | – | – | – | – | Cc1ccc(-c2cc(C(F)(F)F)nn2-c2ccc(S(N)(=O)=O)cc2)cc1 [CELECOXIB] | 97.9 µM | Active | 978.35 mm3 | Active
15.5 µM | 13.6 µM | 19.9 µM | 18.1 µM | 0.89 µM | – | – | 1.57 µM | Cc1ccc(-c2cc(C(=O)N3CCSCC3)nn2-c2ccc(S(N)(=O)=O)cc2)cc1 | 106 µM | – | – | –
30.1 µM | 51.3 µM | 25.7 µM | 18.9 µM | 0.23 µM | – | – | 2.01 µM | NS(=O)(=O)c1ccc(-n2nc(C(=O)N3CCOCC3)cc2-c2cccc(F)c2)cc1 | 180 µM | – | – | –
> 100 µM | > 100 µM | 30.8 µM | 18.9 µM | 0.67 µM | – | – | 3.41 µM | NS(=O)(=O)c1ccc(-n2nc(C(=O)N3CCSCC3)cc2-c2ccccc2)cc1 | 164 µM | – | – | –
> 100 µM | > 100 µM | > 100 µM | > 100 µM | 3.57 µM | – | – | 0.75 µM | NS(=O)(=O)c1ccc(-n2nc(C(=O)OCCCN3CCOCC3)cc2-c2ccc(F)cc2)cc1 | > 300 µM | – | – | –
26.4 µM | 29.2 µM | 18.2 µM | 18.2 µM | 0.21 µM | – | – | 1.27 µM | NS(=O)(=O)c1ccc(-n2nc(C(=O)N3CCSCC3)cc2-c2ccc(F)cc2)cc1 | 174 µM | – | – | –
13 µM | 20.3 µM | 16 µM | 17.9 µM | 1.95 µM | – | – | 1.19 µM | COc1cccc(-c2cc(C(=O)N3CCSCC3)nn2-c2ccc(S(N)(=O)=O)cc2)c1 | 177 µM | – | – | –
21.8 µM | 27.4 µM | 20.5 µM | 18.1 µM | 0.42 µM | – | – | 0.93 µM | NS(=O)(=O)c1ccc(-n2nc(C(=O)NCCCN3CCOCC3)cc2-c2ccccc2)cc1 | 156 µM | – | – | –
> 100 µM | 20 µM | 19.5 µM | 23 µM | 0.31 µM | – | – | 0.89 µM | NS(=O)(=O)c1ccc(-n2nc(C(=O)NCCN3CCOCC3)cc2-c2ccc(Cl)cc2)cc1 | 112 µM | – | – | –
21.5 µM | 24.6 µM | 27.8 µM | 16.7 µM | 0.19 µM | – | – | 0.81 µM | NS(=O)(=O)c1ccc(-n2nc(C(=O)OCCN3CCOCC3)cc2-c2ccc(C(F)(F)F)cc2)cc1 | 148 µM | – | – | –
21.4 µM | > 100 µM | 22.8 µM | 17.9 µM | 0.93 µM | – | – | 1.24 µM | Cc1ccc(-c2cc(C(=O)N3CCOCC3)nn2-c2ccc(S(N)(=O)=O)cc2)cc1 | 190 µM | – | – | –
